This passage reports EC50, IC50 and Kd results from ChEMBL document CHEMBL1129630, “Synthesis and structure-activity relationships of retinoid X receptor selective diaryl sulfide analogs of retinoic acid” (J Med Chem, 1996).

The subject of assay [1] is HL-60. The assay is described as follows: Induction of transglutaminase (TGase) activity in HL-60 cells. To be noted: Homo sapiens.
The species named for assay [2] is Mus musculus. Kind of assay: Inhibition of Chondrogenesis in day 11 embryonic limb bud cells. To be noted: 264 h.
Assay [3] concerns the target T1, Retinoic acid receptor beta (Mus musculus, UniProt P22605).
T1 sequence (P22605 whole entry): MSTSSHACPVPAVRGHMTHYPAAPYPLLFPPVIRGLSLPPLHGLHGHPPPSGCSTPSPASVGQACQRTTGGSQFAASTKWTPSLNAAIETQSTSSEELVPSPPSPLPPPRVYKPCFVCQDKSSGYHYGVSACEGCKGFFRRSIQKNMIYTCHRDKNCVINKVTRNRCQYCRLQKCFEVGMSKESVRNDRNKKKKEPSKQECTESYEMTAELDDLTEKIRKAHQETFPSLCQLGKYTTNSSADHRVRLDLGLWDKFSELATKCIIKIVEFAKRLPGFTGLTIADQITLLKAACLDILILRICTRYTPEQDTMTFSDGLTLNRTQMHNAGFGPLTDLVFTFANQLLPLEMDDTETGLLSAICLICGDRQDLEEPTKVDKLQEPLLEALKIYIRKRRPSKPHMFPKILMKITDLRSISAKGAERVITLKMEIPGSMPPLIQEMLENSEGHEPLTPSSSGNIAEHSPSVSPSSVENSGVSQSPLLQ
Kind of assay: Dissociation constant for binding to Retinoic acid receptor beta;NA=not active. An outline of the steps:
(§1)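 Competitive binding assays against each receptor subtype, with Kd values taken from competition.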

In assay [4] the target is T2, Retinoic acid receptor gamma (Mus musculus, UniProt P18911).
T2 sequence (P18911 whole entry): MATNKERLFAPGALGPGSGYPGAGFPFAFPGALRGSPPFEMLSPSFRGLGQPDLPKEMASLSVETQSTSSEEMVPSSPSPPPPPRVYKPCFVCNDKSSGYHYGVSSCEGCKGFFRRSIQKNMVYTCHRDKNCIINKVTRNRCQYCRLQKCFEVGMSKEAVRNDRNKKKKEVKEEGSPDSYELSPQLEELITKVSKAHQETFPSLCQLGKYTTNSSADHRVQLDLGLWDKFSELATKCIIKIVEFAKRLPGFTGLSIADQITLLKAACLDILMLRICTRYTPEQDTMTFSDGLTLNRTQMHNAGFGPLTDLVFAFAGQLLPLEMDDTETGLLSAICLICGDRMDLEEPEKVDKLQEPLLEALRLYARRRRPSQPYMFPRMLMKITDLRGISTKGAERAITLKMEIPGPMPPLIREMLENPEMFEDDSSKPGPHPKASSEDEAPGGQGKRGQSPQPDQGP
The assay is described as follows: Dissociation constant for binding to Retinoic acid receptor gamma;NA=not active. An outline of the steps:
as §1

The target of assay [5] is T3, Retinoic acid receptor RXR-beta (Mus musculus, UniProt P28704).
T3 sequence (P28704 whole entry): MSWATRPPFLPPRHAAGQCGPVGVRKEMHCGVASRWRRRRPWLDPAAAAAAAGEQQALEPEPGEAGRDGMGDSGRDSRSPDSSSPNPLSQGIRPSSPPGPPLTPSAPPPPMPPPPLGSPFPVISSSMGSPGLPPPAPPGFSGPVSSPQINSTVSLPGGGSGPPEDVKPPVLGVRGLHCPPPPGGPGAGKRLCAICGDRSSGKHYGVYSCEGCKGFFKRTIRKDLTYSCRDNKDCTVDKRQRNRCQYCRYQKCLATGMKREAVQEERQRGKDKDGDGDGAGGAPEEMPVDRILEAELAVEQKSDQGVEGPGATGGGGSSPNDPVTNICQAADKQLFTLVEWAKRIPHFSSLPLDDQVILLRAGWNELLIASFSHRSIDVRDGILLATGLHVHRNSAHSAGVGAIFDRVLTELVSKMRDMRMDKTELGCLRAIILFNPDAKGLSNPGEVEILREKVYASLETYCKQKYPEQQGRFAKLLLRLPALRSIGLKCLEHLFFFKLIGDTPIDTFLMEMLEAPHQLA
Kind of assay: Dissociation constant for binding to Retinoid X receptor beta. An outline of the steps:
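Competitive binding assay measuring displacement at the RXRβ receptor subtype.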

The target in assay [6] is T4, Retinoic acid receptor gamma (Homo sapiens, UniProt P13631).
T4 sequence (P13631 whole entry): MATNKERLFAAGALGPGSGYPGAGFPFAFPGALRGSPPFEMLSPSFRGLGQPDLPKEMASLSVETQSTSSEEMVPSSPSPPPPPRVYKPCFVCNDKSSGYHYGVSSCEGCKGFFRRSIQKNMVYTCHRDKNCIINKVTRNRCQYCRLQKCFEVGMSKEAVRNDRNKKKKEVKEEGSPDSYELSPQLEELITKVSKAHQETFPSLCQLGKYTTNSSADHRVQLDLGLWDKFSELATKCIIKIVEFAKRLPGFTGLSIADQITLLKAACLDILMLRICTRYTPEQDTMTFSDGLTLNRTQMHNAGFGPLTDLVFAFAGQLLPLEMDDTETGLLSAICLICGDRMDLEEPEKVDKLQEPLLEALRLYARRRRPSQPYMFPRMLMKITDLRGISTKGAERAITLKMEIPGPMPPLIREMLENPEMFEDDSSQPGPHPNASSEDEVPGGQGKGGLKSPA
The assay is described as follows: Transcriptional activation of Retinoic acid receptor RAR gamma. Set-up: species or system Cercopithecidae. An outline of the steps:
(§2)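 CV-1 cells transiently cotransfected with the receptor construct and a reporter gene, with induced transcription measured. Activity is normalized to all-trans RA. EC50 is the concentration giving 50% of maximal observed response, from a single experiment in triplicate.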

The target in assay [7] is T5, Retinoic acid receptor RXR-alpha (Homo sapiens, UniProt P19793).
T5 sequence (P19793 whole entry): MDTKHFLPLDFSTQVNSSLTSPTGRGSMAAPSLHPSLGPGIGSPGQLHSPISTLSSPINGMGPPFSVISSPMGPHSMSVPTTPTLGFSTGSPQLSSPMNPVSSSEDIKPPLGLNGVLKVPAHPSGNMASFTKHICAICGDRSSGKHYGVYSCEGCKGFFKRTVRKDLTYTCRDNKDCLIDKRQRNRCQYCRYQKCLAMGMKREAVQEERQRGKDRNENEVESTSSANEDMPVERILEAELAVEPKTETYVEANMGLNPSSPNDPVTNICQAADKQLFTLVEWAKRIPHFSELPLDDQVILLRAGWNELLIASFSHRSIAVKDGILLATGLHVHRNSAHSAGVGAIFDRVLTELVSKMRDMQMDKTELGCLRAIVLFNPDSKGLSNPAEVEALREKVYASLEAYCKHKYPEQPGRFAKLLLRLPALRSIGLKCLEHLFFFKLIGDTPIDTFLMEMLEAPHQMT
The assay is described as follows: Transcriptional activation of Retinoid X receptor RXR alpha. Set-up: species or system Cercopithecidae. An outline of the steps: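 Transient cotransfection of CV-1 cells with the receptor gene construct plus a reporter gene, read as induced transcription. Activity normalized to all-trans RA. EC50 taken as the concentration giving 50% of the maximal observed response. Single experiment, triplicate determinations.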

The target of assay [8] is T5, Retinoic acid receptor RXR-alpha. The assay is described as follows: Transcriptional activation of Retinoid X receptor RXR alpha;NA=not active. Also on record: species or system Cercopithecidae. An outline of the steps: as §2

Bounds are passed on as bounds.

Consider `Cc1cc2c(cc1Sc1ccc(C(=O)O)cn1)C(C)(C)CCC2(C)C`, for which the EC50 in assay [1] was found to be 100 nM. Also, the IC50 in assay [2] is 1000 nM. For the same compound, the Kd entry in assay [3] is “Not Active”; in assay [4], “Not Active”; in assay [5] it was 87 nM.
With `Cc1cc2c(cc1Sc1ncc(C(=O)O)s1)C(C)(C)CCC2(C)C`, in assay [5], the Kd is 1000 nM.
Consider `Cc1cc2c(cc1Sc1ccc(C(=O)O)cc1)C(C)(C)CCC2(C)C`, for which the EC50 was 200 nM in assay [1] and “Not Active” in assay [6]. The compound further came in with an IC50 in assay [2] of 910 nM.
For `CC1(C)CCC(C)(C)c2cc(Sc3ccc(C(=O)O)cc3)ccc21`, the EC50 in assay [7] came to 770 nM; in assay [6], 340 nM. Further, in assay [5], the Kd is 3090 nM.
For the compound `Cc1cc2c(cc1[S+]([O-])c1ccc(C(=O)O)cc1)C(C)(C)CCC2(C)C` (centres undefined), in assay [8], the EC50 entry is on record as “Not Active”. For the same compound, the Kd in assay [5] is > 10000 nM.

One may read the EC50 as the concentration at which the effect is half-maximal. As a reminder, the IC50 is the concentration that gives 50% inhibition. Usually Kd stands for the concentration at which binding is half-saturated.
